5 compounds from ChEMBL document CHEMBL3045119, “Synthesis and fungicidal activity of novel aminophenazine-1-carboxylate derivatives” (J Agric Food Chem, 2010) can be followed below.

The subject of experiment [1] is Botryosphaeria berengeriana. The experiment in a line: Fungicidal activity against Botryosphaeria berengeriana assessed as inhibition of mycelium growth by mycelium growth rate method. It counts as functional, organism-based. Put shortly: (§1)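 Mycelium growth rate method: colony diameters measured once mycelia had grown completely, and the relative inhibition rate (%) calculated from the diameters by formula. Phenazine-1-carboxylic acid ran as control. Values are the average of three replicate results.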

The subject of experiment [2] is Fusarium graminearum. The experiment in a line: Fungicidal activity against Fusarium graminearum assessed as inhibition of mycelium growth by mycelium growth rate method. It counts as functional, organism-based. Put shortly: as §1
Experiment [3] has as its system Fusarium oxysporum. The experiment in a line: Fungicidal activity against Fusarium oxysporum assessed as inhibition of mycelium growth by mycelium growth rate method. It counts as functional, organism-based. Put shortly:
as §1

Experiment [4] concerns Mycosphaerella arachidis. The experiment is described as follows: Fungicidal activity against Mycosphaerella arachidis assessed as inhibition of mycelium growth by mycelium growth rate method. It counts as functional, organism-based. Put shortly:
as §1

In experiment [5] the test system is Alternaria solani. The experiment is described as follows: Fungicidal activity against Alternaria solani assessed as inhibition of mycelium growth by mycelium growth rate method. It counts as functional, organism-based. In short, it runs like this:
as §1

The test system of experiment [6] is Botryosphaeria berengeriana. The experiment in a line: Fungicidal activity against Botryosphaeria berengeriana assessed as inhibition of mycelium growth at 50 ug/mL by mycelium growth rate method. It counts as functional. Put shortly:
as §1

For experiment [7], the system named is Fusarium graminearum. The experiment is described as follows: Fungicidal activity against Fusarium graminearum assessed as inhibition of mycelium growth at 50 ug/mL by mycelium growth rate method. It counts as functional. Put shortly: as §1
For experiment [8], the system named is Fusarium oxysporum. The experiment is described as follows: Fungicidal activity against Fusarium oxysporum assessed as inhibition of mycelium growth at 50 ug/mL by mycelium growth rate method. It counts as functional. Put shortly:
as §1

For experiment [9], the system named is Mycosphaerella arachidis. The experiment is described as follows: Fungicidal activity against Mycosphaerella arachidis assessed as inhibition of mycelium growth at 50 ug/mL by mycelium growth rate method. In kind it is functional. Put shortly: as §1
The subject of experiment [10] is Alternaria solani. The experiment in a line: Fungicidal activity against Alternaria solani assessed as inhibition of mycelium growth at 50 ug/mL by mycelium growth rate method. In kind it is functional. In short, it runs like this:
as §1

In brackets after ≈: the same amount, converted by molar mass.

For `COC(=O)c1cccc2nc3c(N)cccc3nc12`, the EC50 – broadly, the concentration at which the effect is half-maximal – in experiment [1] was 3 µg/mL (≈ 11.8 µM); in experiment [2], above 50 µg/mL; in experiment [3] it was above 50 µg/mL; in experiment [4] it was above 50 µg/mL; in experiment [5], 20.5 µg/mL (≈ 81.1 µM). Further, the inhibition (usually the percentage by which the read-out fell short of the control) at 50 µg/mL amounted to 100% in [6]; 36.3% in [7]; 40% in [8]; 26.9% in experiment [9]; 100% in experiment [10].

Take `O=C(O)c1cccc2nc3ccccc3nc12` [PHENAZINE-1-CARBOXYLIC ACID]: the concentration for a half-maximal effect (EC50) in experiment [1] is 3.58 µg/mL (≈ 16 µM); in [2], above 50 µg/mL; in [3], 14.9 µg/mL (≈ 66.5 µM); in experiment [4], 13.2 µg/mL (≈ 58.9 µM); in experiment [5], 18.5 µg/mL (≈ 82.5 µM). The inhibition at 50 µg/mL in experiment [6] turned out to be 100%; in [7] it was 43.1%; in [8], 65.4%; in experiment [9] it was 92.3%; in experiment [10], 100%.

As for `CCOC(=O)c1cccc2nc3c(N)cccc3nc12`, the EC50 in [1] is 4.44 µg/mL (≈ 16.6 µM); in experiment [2] it was above 50 µg/mL; in experiment [3], above 50 µg/mL; in [4], above 50 µg/mL; in experiment [5], 40.1 µg/mL (≈ 150 µM). The inhibition at 50 µg/mL was determined as 100% in [6]; 41.8% in experiment [7]; 33.3% in experiment [8]; 32% in experiment [9]; 51% in [10].

On to `CCOC(=O)c1cccc2nc3ccc(N)cc3nc12`, for which the inhibition at 50 µg/mL in [6] is 51.4%; in [7] it was 20%; in experiment [8] it was 16.7%; in experiment [9] it was 12%; in experiment [10] it was 20%.

Regarding `COC(=O)c1cccc2nc3c(C(=O)c4ccc(Cl)cc4Cl)cccc3nc12`, the inhibition at 50 µg/mL in experiment [6] came to 10.7%; in experiment [7], 27.3%; in experiment [8], 7.1%; in experiment [9] it was 0%; in experiment [10], 3.4%.
